Assays:
HeLa [1] = assay: In vitro anticellular activity tested against HeLa S3 cells; format: functional, cell-based; conditions: Homo sapiens
Summary of the method: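 HeLa S3 cells seeded on day 0, then exposed to drug for 1 h on day 1; anticellular activity determined by a previously described method.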

Mus musculus [2] = assay: In vivo antitumor activity against lymphatic leukemia P388 cells resistant to mitomycin C (MMC) was measured as maximal increase in life span of the treated mice at optimal dose of 9.0 mg/kg; format: functional
CCRF S-180 [3] = assay: Optimal dose towards sarcoma 180 cells, inoculated subcutaneously to the axillary region of ddY mice; format: functional, Mus musculus
Summary of the method: (§1)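 Sarcoma 180 cells implanted sc in the axillary region of ddY mice on day 0; compounds given iv on day 1. Tumor volume compared treated versus control (T/C). 50% growth-inhibitory dose calculated from the dose-response curve; optimal dose also recorded.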

Mus musculus [4] = assay: Effective dose that gave 50% inhibition of tumor growth was calculated towards sarcoma 180 cells which were inoculated subcutaneously to the axillary region of ddY mice; format: functional; conditions: Mus musculus, 180, sc; summary of the method: as §1
Mus musculus [5] = assay: In vivo antitumor activity against lymphatic leukemia P388 cells resistant to mitomycin C (MMC) was measured as maximal increase in life span of the treated mice at optimal dose of 25 mg/kg; format: functional
Mus musculus [6] = assay: In vivo antitumor activity against lymphatic leukemia P388 cells sensitive to mitomycin C (MMC) was measured as maximal increase in life span of the treated mice at optimal dose of 25 mg/kg; format: functional
Mus musculus [7] = assay: The in vivo antitumor activity against lymphatic leukemia P388 cells resistant to mitomycin C (MMC) in mice was measured as maximal increase in life span of the treated mice at optimal dose of 3.1 mg/kg; format: functional
Mus musculus [8] = assay: In vivo antitumor activity against lymphatic leukemia P388 cells sensitive to mitomycin C (MMC) was measured as maximal increase in life span of the treated mice at optimal dose of 3.1 mg/kg; format: functional
Mus musculus [9] = assay: In vivo antitumor activity against lymphatic leukemia P388 cells resistant to mitomycin C (MMC) was measured as maximal increase in life span of the treated mice at optimal dose of 6.0 mg/kg; format: functional
CCRF S-180 [10] = assay: Tumor volume of sarcoma 180 cells which were inoculated […] to the axillary region of ddY mice, after treatment; format: functional, Mus musculus
Mus musculus [11] = assay: Tumor volume was calculated against sarcoma 180 cells which were inoculated subcutaneously to the axillary region of ddY mice; 0.28-0.46
HeLa [12] = assay: In vitro anticellular activity against HeLa S3 cells; 0.59-1.1; format: functional, cell-based; conditions: Homo sapiens
Mus musculus [13] = assay: Effective dose that gave 50% inhibition of tumor growth was calculated towards sarcoma 180 cells which were inoculated subcutaneously to the axillary region of ddY mice; 1.9-3.7; format: functional; conditions: Mus musculus, 180, sc
Mus musculus [14] = assay: In vivo antitumor activity against lymphatic leukemia P388 cells sensitive to mitomycin C (MMC) was measured as maximal increase in life span of the treated mice at optimal dose of 1.0-6.0 mg/kg; 38-84; format: functional
Mus musculus [15] = assay: Optimal dose was calculated towards sarcoma 180 cells which were inoculated subcutaneously to the axillary region of ddY mice; 4.0-6.0; format: functional
Mus musculus [16] = assay: In vivo antitumor activity against lymphatic leukemia P388 cells resistant to mitomycin C (MMC) was measured as maximal increase in life span of the treated mice at optimal dose of 1.0-4.0 mg/kg; format: functional
HeLa [17] = assay: In vitro anticellular activity against HeLa S3 cells; 0.82-1.4; format: functional, cell-based; conditions: Homo sapiens

In the case of `CO[C@@]12[C@H](COC(N)=O)C3=C(C(=O)C(CSc4nncn4C)=C(N)C3=O)N1C[C@@H]1N[C@@H]12`, the IC50 (HeLa [1]) is reported as 2500 nM, the ILS at 9 mg/kg (Mus musculus [2]) is reported as greater than 71% and the OD (CCRF S-180 [3]) is reported as 46 mg/kg. The ED50 (Mus musculus [4]) was 39 mg/kg.

`CO[C@@]12[C@H](COC(N)=O)C3=C(C(=O)C(COC(C)C)=C(N)C3=O)N1C[C@@H]1N[C@@H]12` was tested, and the ILS at 25 mg/kg (Mus musculus [5]) was greater than 97%, the IC50 (HeLa [1]) was 2500 nM and the OD (CCRF S-180 [3]) was 50 mg/kg. It also gave an ED50 (Mus musculus [4]) of 15 mg/kg and an ILS at 25 mg/kg (Mus musculus [6]) of 55%.

For `CO[C@@]12[C@H](COC(N)=O)C3=C(C(=O)C(CSc4nccs4)=C(N)C3=O)N1C[C@@H]1N[C@@H]12`, the ILS at 3.1 mg/kg (Mus musculus [7]) was 26%, the IC50 (HeLa [1]) was 1400 nM and the OD (CCRF S-180 [3]) was 13 mg/kg. For the same compound, the ILS at 3.1 mg/kg (Mus musculus [8]) was 49% and the ED50 (Mus musculus [4]) was 8.9 mg/kg.

`C=CCSCC1=C(N)C(=O)C2=C(C1=O)N1C[C@@H]3N[C@@H]3[C@]1(OC)[C@@H]2COC(N)=O` gave an ILS at 6 mg/kg (Mus musculus [9]) of 33%, an IC50 (HeLa [1]) of 2300 nM and an OD (CCRF S-180 [3]) of 14 mg/kg. For the same compound, the T/C (CCRF S-180 [10]) was 0.77 min.

For `CO[C@@]12[C@H](COC(N)=O)C3=C(C(=O)C(C)=C(N)C3=O)N1C[C@@H]1N[C@@H]12` [MITOMYCIN], the T/C (Mus musculus [11]) was 0.46, the IC50 (HeLa [12]) was 1100 nM and the ED50 (Mus musculus [13]) was 3.7 mg/kg. For the same compound, the ILS (Mus musculus [14]) was 84%, the OD (Mus musculus [15]) was 6 mg/kg and the ILS (Mus musculus [16]) was 23%. The IC50 (HeLa [17]) was 1400 nM.
